Source: PubChem
MC4R barr agon: MC4R agonists recruiting beta-arrestin, primary screen, cell-based, luminescence, agonist arm of biased-ligand search | Melanocortin receptor 4 (Homo sapiens), P32245 | U2OS MC4R beta-arrestin complementation; percent of melanotan II response, DMSO zero | activation, % at 8.9 µM | hit rate 0.98% among 360,000 | AID 540308, 2011;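 active = activation above a per-plate cutoff, the mean activation of sample wells on that plate plus 3 SD, cut at about 8% in these data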
Myeloid diff 2: induction of myeloid progenitor differentiation, primary screen, cell-based, flow cytometry, MLPCN library | ER-HoxA9 myeloid progenitors, lysozyme-GFP differentiation | calls only at 10 µM | hit rate 1% among 360,000 | AID 624256, 2012;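 active = normalized GFP-positive differentiation at or above the plate's own cutoff, the solvent-only control mean plus 3 SD; inconclusive = no clear call, values can overlap the other calls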;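 also: cells exposed to compound for four days before flow analysis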
EBI2 block: EBI2 receptor antagonists, beta-arrestin recruitment, primary screen, cell-based, luminescence, 7a,25-OHC stimulation, uHTS | inhibition, % at 5 µM | G-protein coupled receptor 183 (Homo sapiens), P32249 | 7a,25-OHC stimulated | hit rate 0.81% among 360,000 | AID 651636, 2012; in the data active = inhibition above about 38%;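 also: enzyme fragment complementation signal reports receptor beta-arrestin coupling in cells; 0% = agonist plus DMSO wells and 100% = wells without agonist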
Target sequence (P32249 whole entry, looked up, the tested form may be a part): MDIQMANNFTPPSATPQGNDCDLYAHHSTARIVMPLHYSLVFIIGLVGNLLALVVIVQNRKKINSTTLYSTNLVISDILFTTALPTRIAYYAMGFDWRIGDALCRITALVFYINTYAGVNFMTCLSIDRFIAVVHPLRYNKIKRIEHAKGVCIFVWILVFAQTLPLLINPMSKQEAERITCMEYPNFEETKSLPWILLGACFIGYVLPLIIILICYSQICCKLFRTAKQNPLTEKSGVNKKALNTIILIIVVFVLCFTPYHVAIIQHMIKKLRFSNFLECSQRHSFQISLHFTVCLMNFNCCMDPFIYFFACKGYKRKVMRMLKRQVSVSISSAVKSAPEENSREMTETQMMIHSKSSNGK
Granule exo inh: LAMP-1 surface exposure blockers, TALL-104 cells – cell-based, flow cytometry, MLPCN library, primary screen | hit rate 0.66% among 360,000 | inhibition, % at 10 µM | TALL-104 LAMP-1 surface exposure; cells stimulated with thapsigargin and PMA;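 active = inhibition above about 55%, limit read from the data; inconclusive = no clear call, values can overlap the other calls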
MC4R antagonist: MC4R antagonists of cAMP signaling, primary screen, cell-based, TR-FRET, antagonist arm of biased-ligand search; inhibition, % at 6.5 µM; AID 540295, 2011; Melanocortin receptor 4 (Homo sapiens), P32245; hit rate 0.48% among 360,000; MC4R-expressing cells, MTII-stimulated cAMP, LANCE TR-FRET;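 active = inhibition above its plate's cutoff, the mean of tested wells on that plate plus 3 SD, cut at about 29% in these data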;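 also: 0% = Melanotan II alone and 100% = Melanotan II plus saturating MCL0020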
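Test system: U2OS cells stably expressing human melanocortin 4 receptor (MC4R); also added: Melanotan II challenge; compound: 6.5 µM single dose; timing: 30-min compound preincubation, 1-h Melanotan II challenge, 1-h detection, room temperature; signal: Eu-cAMP/anti-cAMP TR-FRET, emission 671 nm; repeats: one well per compound, no replicates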
Myeloid diff: inducers of myeloid progenitor differentiation, confirmation, cell-based, GFP/Mac1 flow cytometry, cherry pick 01. shares compounds with Myeloid diff 2. ER-HoxA9 myeloid progenitors, GFP/Mac1 double-positive flow. calls only. hit rate 2% among 2,300. AID 651706, 2012;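 active = share of green or green-and-red cells above 9 and 9% in run 1 or 4 and 3% in run 2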
GFP autofluor: counter-screen for myeloid differentiation promoters: compound fluorescence; shares compounds with Myeloid diff 2; hit rate 7.4% among 2,300; ER-HoxA9 myeloid progenitors, no estrogen, GFP autofluorescence flow cytometry; vehicle wells 0%, positive control 100%; fluorescence response, % (no concentration beside the values); AID 651707;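 active = over 5% cells positive for green fluorescent reporter, or over 2% positive for both it and APC stain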;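 also: range taken on the double positive population between DMSO and positive control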
* hit, by the source's call. Shown are actives, neighbours in structure and some others; about 3.7% of the full set was active somewhere.

Screening COC(=O)C1=CN(c2cccc(OCc3ccccc3)c2)C(N)=C(C#N)C1c1cccc(OC)c1OC (stereo not given) returned Myeloid diff 2 inactive, EBI2 block 14 and Granule exo inh 4.
Fc1cccc(Cc2c(-c3ccc(Cl)cc3)nc3ccc(Br)cn23)c1 was read as Myeloid diff 2 inactive, EBI2 block 31 and Granule exo inh -6.
Screening CCN1CCc2c(sc(NC(=S)NC(=O)c3ccco3)c2C(N)=O)C1 returned MC4R barr agon 0, Myeloid diff 2 inactive, EBI2 block 5, Granule exo inh -7, MC4R antagonist -8, Myeloid diff inactive and GFP autofluor 3.
O=S(=O)(c1ccc(-c2ccon2)s1)N1CCN(c2ccccn2)CC1 was read as MC4R barr agon -1, Myeloid diff 2 inactive, EBI2 block -10, Granule exo inh 2 and MC4R antagonist 7.
Screening CCOC(=O)C1CCN(CCC(=O)Nc2ccccc2Cl)CC1 returned MC4R barr agon 0, Myeloid diff 2 inactive, EBI2 block 6, Granule exo inh 9, MC4R antagonist 8, Myeloid diff inactive and GFP autofluor 0.
Screening CCC(=O)N1CCC1(C)C(=O)Nc1cc(-c2ccccc2)nn1C (stereo not given) returned MC4R barr agon 1, Myeloid diff 2 inactive, EBI2 block -4, Granule exo inh 2 and MC4R antagonist 8.
`O=C(Nc1ccccc1N1CCOCC1)c1ccc([N+](=O)[O-])o1` gave MC4R barr agon -1, Myeloid diff 2 inactive, EBI2 block -29, Granule exo inh 0, MC4R antagonist -3, Myeloid diff inactive and GFP autofluor 0.
Screening O=C1Cc2cc(S(=O)(=O)N3CCN(c4ccc(C(=O)O)cc4)CC3)ccc2N1 returned MC4R barr agon -1, Myeloid diff 2 inactive, EBI2 block -6, Granule exo inh -3 and MC4R antagonist 6.
Screening Cc1ccc(Nc2nc(=O)c3cccnc3s2)c(Br)c1 returned MC4R barr agon -1, Myeloid diff 2 active, EBI2 block -5, Granule exo inh 1, MC4R antagonist 9, Myeloid diff active and GFP autofluor 1.
For O=C(CCNC(=O)c1ccc(Br)cc1)Nc1ccccc1N1CCCC1 the results were MC4R barr agon 0, Myeloid diff 2 inactive, EBI2 block -4, Granule exo inh 0 and MC4R antagonist 1.
`Cn1ccnc1SCC(=O)NC1(C#N)CCCCC1` gave MC4R barr agon -4, Myeloid diff 2 inactive, EBI2 block -6, Granule exo inh -3 and MC4R antagonist 2.
`O=C(CSc1nnc2scc(-c3ccccc3)n12)N1CCCc2ccccc21` gave MC4R barr agon 0, Myeloid diff 2 inactive, EBI2 block 1, Granule exo inh -2, MC4R antagonist 15, Myeloid diff inactive and GFP autofluor 0.
For CN(C)CCN1CC(O)=C(c2nc3ccccc3s2)C1=N the results were MC4R barr agon -2, Myeloid diff 2 inactive, EBI2 block 1, Granule exo inh 0 and MC4R antagonist 5.
For COc1cccc(-c2sc3ccccc3c2-c2ccc(OCCN3CCCCC3)cc2)c1 the results were MC4R barr agon 18*, Myeloid diff 2 inactive, EBI2 block -23, Granule exo inh -2, MC4R antagonist 17, Myeloid diff inactive and GFP autofluor 0.
For C[C@H](CO)N1C[C@H](C)[C@H](CN(C)Cc2ccncc2)Oc2cc(-c3ccccc3F)ccc2S1(=O)=O the results were MC4R barr agon 0, Myeloid diff 2 inactive, EBI2 block 9, Granule exo inh -5, MC4R antagonist 10, Myeloid diff inactive and GFP autofluor 0.
`Cn1cc(-c2cnc3c(NC=O)cc(-c4cccc(C(F)(F)F)c4)cn23)cn1` gave MC4R barr agon 2, Myeloid diff 2 active, EBI2 block 28, Granule exo inh 2, MC4R antagonist -11, Myeloid diff inactive and GFP autofluor 2.
CCNC(=S)N/N=C/c1sc(N2CCCCC2)nc1-c1cccs1 was read as MC4R barr agon 0, Myeloid diff 2 inactive, EBI2 block 9, Granule exo inh 0, MC4R antagonist -9, Myeloid diff inactive and GFP autofluor 0.
COCCNC(=O)c1c(N)n(CCC2=CCCCC2)c2nc3ccccc3nc12 was read as MC4R barr agon -1, Myeloid diff 2 inactive, EBI2 block -11, Granule exo inh -2, MC4R antagonist -6, Myeloid diff inactive and GFP autofluor 0.
Screening COc1cccc(Cn2nnc(C(=O)Nc3cc(C)ccc3OC)c2N)c1 returned MC4R barr agon 1, Myeloid diff 2 active, EBI2 block 8, Granule exo inh -5, MC4R antagonist -14, Myeloid diff inactive and GFP autofluor 88*.
C#CCN(C[C@@H]1[C@@H](OC(=O)NCC2CCCCC2)[C@@H](OC(=O)NCC2CCCCC2)Cn2c(=O)n(CCCCCC)c(=O)n21)S(=O)(=O)c1ccc(C)cc1 was read as MC4R barr agon 0, Myeloid diff 2 inactive, EBI2 block 22, Granule exo inh -1 and MC4R antagonist 6.
`CCOC(=O)C(=CNc1cc(C)nn1-c1ccccc1)C(=O)OCC` gave MC4R barr agon -1, Myeloid diff 2 inactive, EBI2 block -4, Granule exo inh 0, MC4R antagonist 12, Myeloid diff inactive and GFP autofluor 0.
`CC(C)(C)n1nnnc1C(c1cccnc1)N1CCN(c2cccc(C(F)(F)F)c2)CC1` (stereo not given) gave MC4R barr agon -1, EBI2 block 3, Granule exo inh -2 and MC4R antagonist 20.
For COCCN(C(=O)CNC(=O)c1ccco1)C(C(=O)NC1CCCC1)c1ccccc1F (stereo not given) the results were MC4R barr agon 0, Myeloid diff 2 inactive, EBI2 block -1, Granule exo inh 14 and MC4R antagonist 6.
Cc1nc2c(oc3ccccc32)c(=O)o1 was read as MC4R barr agon 2, Myeloid diff 2 active, EBI2 block -2, Granule exo inh 3, MC4R antagonist 6, Myeloid diff inactive and GFP autofluor 0.
